Source: ChEMBL document CHEMBL4425113, “Chromenopyrazole, a Versatile Cannabinoid Scaffold with in Vivo Activity in a Model of Multiple Sclerosis” (J Med Chem, 2016)
Activity calls are given as the source filed them. The calls are words filed in the database; no cut-off is given here.

Columns and labels:
[1] = target: T1, Cannabinoid receptor 1 (Homo sapiens, UniProt P21554); assay: biochemical; format: cell-based, HEK293
[2] = target: T2, Cannabinoid receptor 2 (Homo sapiens, UniProt P34972); assay: Displacement of [3H]-CP55940 from human CB2 receptor expressed in HEK293 cell membranes after 90 mins by liquid scintillation counting method
T2 sequence (P34972 whole entry): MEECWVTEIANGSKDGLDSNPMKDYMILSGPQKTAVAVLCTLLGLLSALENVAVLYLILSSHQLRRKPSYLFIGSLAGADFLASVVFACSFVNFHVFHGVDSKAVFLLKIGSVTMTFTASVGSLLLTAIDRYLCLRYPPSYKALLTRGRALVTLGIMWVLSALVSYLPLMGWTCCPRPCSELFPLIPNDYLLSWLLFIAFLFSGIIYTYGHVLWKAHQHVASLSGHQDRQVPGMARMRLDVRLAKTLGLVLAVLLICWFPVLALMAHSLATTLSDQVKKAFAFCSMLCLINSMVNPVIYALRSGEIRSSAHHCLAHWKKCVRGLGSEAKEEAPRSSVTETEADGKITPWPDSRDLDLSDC

[3] = species: Homo sapiens; assay: Selectivity ratio of Ki for human CB1 receptor to Ki for human CB2 receptor
Procedure, shortened: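 Membranes from cells transfected with hCB1 (8 μg/well; Tris 50 mM, MgCl2 5 mM, EDTA 2.5 mM, BSA 0.5 mg/mL, pH 7.4) or hCB2 (4 μg/well; EGTA 2.5 mM, BSA 1 mg/mL, pH 7.5); [3H]CP55940, 90 min at 30 °C. […] Nonspecific binding 10 μM WIN55212-2; GF/C filtration, scintillation; ≥3 experiments in triplicate.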

[4] = target: T2, Cannabinoid receptor 2; assay: Agonist activity at human CB2 receptor expressed in HEK293 cell membranes assessed as inhibition of forskolin-stimulated cAMP accumulation at 200 nM after 60 mins by HTRF assay; format: functional, cell-based
Procedure, shortened: (§1)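 HEK293 cells stably expressing hCB2, 5.000 cells/well, forskolin-stimulated; Lance-Ultra TR-FRET cAMP kit, 60 min room temperature with HTRF reagents; 665/620 nm ratio converted to cAMP via standard curve; forskolin level set to 100%.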

[5] = target: T2, Cannabinoid receptor 2; assay: Agonist activity at human CB2 receptor expressed in HEK293 cell membranes assessed as inhibition of forskolin-stimulated cAMP accumulation at 1 uM after 60 mins by HTRF assay; format: functional, cell-based
Procedure, shortened: as §1

[6] = target: T2, Cannabinoid receptor 2; assay: Agonist activity at human CB2 receptor expressed in HEK293 cell membranes assessed as inhibition of forskolin-stimulated cAMP accumulation after 60 mins by HTRF assay; format: functional, cell-based
[7] = target: T2, Cannabinoid receptor 2; assay: Agonist activity at human CB2 receptor expressed in HEK293 cell membranes assessed as induction of [35S]-GTPgammaS binding after 60 mins by liquid scintillation spectrometric method; format: functional
[8] = target: T1, Cannabinoid receptor 1; assay: Agonist activity at human CB1 receptor expressed in HEK293 cell membranes assessed as induction of [35S]-GTPgammaS binding after 60 mins by liquid scintillation spectrometric method; format: functional
[9] = target: T2, Cannabinoid receptor 2; assay: Partial agonist activity at human CB2 receptor expressed in HEK293 cell membranes assessed as inhibition of forskolin-stimulated cAMP accumulation at 200 nM after 60 mins by HTRF assay; format: functional, cell-based
Procedure, shortened: as §1

[10] = target: T2, Cannabinoid receptor 2; assay: Partial agonist activity at human CB2 receptor expressed in HEK293 cell membranes assessed as inhibition of forskolin-stimulated cAMP accumulation at 1 uM after 60 mins by HTRF assay; format: functional, cell-based
Procedure, shortened: as §1

[11] = Binding affinity to PDEA modified AGP (unknown origin) at 40 uM by surface plasmon resonance method; format: ADME; conditions: human, isolated protein
[12] = species: Homo sapiens; assay: Selectivity ratio of Ki for human CB2 receptor to Ki for human CB1 receptor
[13] = test system: Mus musculus; assay: Antiinflammatory activity in TMEV-induced SJL/J mouse demyelinating disease model assessed as reduction of microglial activation by measuring […] in Iba-1 expression at 5 mg/kg, ip administered for 7 days by fluorescence assay; format: functional, organism-based
Procedure, shortened: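 Female SJL/J mice, 12 weeks, inoculated intracerebrally (right hemisphere) with TMEV DA strain; sham get vehicle. Compound 5 mg/kg i.p. daily for 7 days, vehicle 10% DMSO in PBS. Perfused brains PFA-fixed; sections stained anti-Iba1 (1:1,000) plus Alexa secondary; confocal fluorescence intensity, 6 sections/animal, ≥5 animals/group; Kruskal–Wallis test.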

[14] = target: T2, Cannabinoid receptor 2; assay: Antagonist activity at human CB2 receptor expressed in HEK293 cell membranes assessed as inhibition of CP55940-mediated suppression of forskolin-stimulated cAMP accumulation at 1 uM after 60 mins by HTRF assay; format: functional, cell-based
[15] = target: T2, Cannabinoid receptor 2; assay: Antagonist activity at human CB2 receptor expressed in HEK293 cell membranes assessed as inhibition of CP55940-mediated suppression of forskolin-stimulated cAMP accumulation at 200 nM after 60 mins by HTRF assay; format: functional, cell-based

T1 sequence (P21554 whole entry): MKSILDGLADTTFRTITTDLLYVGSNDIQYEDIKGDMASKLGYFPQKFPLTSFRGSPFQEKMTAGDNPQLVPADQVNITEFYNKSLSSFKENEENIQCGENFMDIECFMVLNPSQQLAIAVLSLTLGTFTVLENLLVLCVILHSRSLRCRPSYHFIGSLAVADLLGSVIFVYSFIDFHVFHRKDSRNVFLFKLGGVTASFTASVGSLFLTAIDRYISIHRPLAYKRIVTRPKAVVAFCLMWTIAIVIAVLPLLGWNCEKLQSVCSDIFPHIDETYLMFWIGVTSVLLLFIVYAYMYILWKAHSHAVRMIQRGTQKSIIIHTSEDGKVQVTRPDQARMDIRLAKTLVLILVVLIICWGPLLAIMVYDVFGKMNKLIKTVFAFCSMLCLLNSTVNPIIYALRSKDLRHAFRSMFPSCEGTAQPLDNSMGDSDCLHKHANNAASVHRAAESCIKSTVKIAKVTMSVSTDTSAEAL

Q: With CCCCCCC(C)(C)c1cc(OCCO)c2c(c1)OC(C)(C)c1cn[nH]c1-2 as the compound, how does the Ki [1] read?
A: 64.8 nM

Q: And the Ki [2]?
A: 3.6 nM

Q: And the Ratio Ki [3]?
A: 18

Q: And the inhibition [4]?
A: Active

Q: What about the inhibition [5] of the same compound?
A: Active

Q: And the Emax [6]?
A: 95%

Q: What about the IC50 [6] of the same compound?
A: 21.6 nM

Q: What about the Emax [7] of the same compound?
A: 110%

Q: For CCCCCCC(C)(C)c1cc(O)c2c(c1)OC(C)(C)c1cn(CCO)nc1-2, which Ki [1] is on record?
A: 54.4 nM

Q: And the Ki [2]?
A: 39.6 nM

Q: And the Ratio Ki [3]?
A: 1.4

Q: What about the EC50 [8] of the same compound?
A: 299 nM

Q: What does the source list for CCCCCCC(C)(C)c1cc(OCCCBr)c2c(c1)OC(C)(C)c1cn(C)nc1-2?
A: Ki [1]: 1480 nM; Ki [2]: 77.3 nM; Ratio Ki [3]: 19.1; inhibition [9]: Active; inhibition [10]: Active; PB [11]: Active

Q: For CCCCCCC(C)(C)c1cc(OCCCO)c2c(c1)OC(C)(C)c1cn[nH]c1-2, which Ki [1] is on record?
A: 450 nM

Q: What about the Ki [2] of the same compound?
A: 26 nM

Q: And the Ratio Ki [3]?
A: 17.3

Q: What about the inhibition [9] of the same compound?
A: Active

Q: What about the inhibition [10] of the same compound?
A: Active

Q: And the PB [11]?
A: Active

Q: With CCCCCCC(C)(C)c1cc(O)c2c(c1)OC(C)(C)c1cnn(CC)c1-2 as the compound, how does the Ki ([1]; hek293) read?
A: 4.5 nM

Q: What about the Ratio Ki [12] of the same compound?
A: > 8000

Q: With CCCCCCC(C)(C)c1cc(OCCCO)c2c(c1)OC(C)(C)c1cnoc1-2 as the compound, how does the Ki [1] read?
A: 333 nM

Q: What about the Ki [2] of the same compound?
A: 65.5 nM

Q: And the Ratio Ki [3]?
A: 5.1

Q: What about the inhibition [4] of the same compound?
A: Active

Q: What about the inhibition [5] of the same compound?
A: Active

Q: And the Emax [6]?
A: 91%

Q: What about the IC50 [6] of the same compound?
A: 14 nM

Q: And the Emax [7]?
A: 96%

Q: Which Ki [1] does the source give for CCCCCCC(C)(C)c1cc(O)c2c(c1)OC(C)(C)c1cnn(CCO)c1-2 here?
A: 19.1 nM

Q: What about the Ki [2] of the same compound?
A: 366 nM

Q: What about the Ratio Ki [12] of the same compound?
A: 19.1

Q: What does the source list for CCCCCCC(C)(C)c1cc(O)c2c(c1)OC(C)(C)c1cnoc1-2?
A: Ki [1]: 15.4 nM; Ki [2]: 5.3 nM; Ratio Ki [3]: 2.9; inhibition [4]: Active; inhibition [5]: Active; Emax [6]: 98%; IC50 [6]: 134 nM; Emax [7]: 114%; EC50 [8]: 15.8 nM; PB [11]: Active

Q: Which Ki [1] does the source give for CCCCCCC(C)(C)c1cc(OC)c2c(c1)OC(C)(C)c1cnn(CC)c1-2 here?
A: 5040 nM

Q: And the Ki [2]?
A: 159 nM

Q: And the Ratio Ki [3]?
A: 31.6

Q: And the inhibition [9]?
A: Active

Q: What about the inhibition [10] of the same compound?
A: Active

Q: For CCCCCCC(C)(C)c1cc(OC)c2c(c1)OC(C)(C)c1cnoc1-2, which Ki [1] is on record?
A: > 40000 nM

Q: What about the Ki [2] of the same compound?
A: 12.8 nM

Q: And the Ratio Ki [3]?
A: > 3100

Q: What about the inhibition [4] of the same compound?
A: Active

Q: What about the inhibition [5] of the same compound?
A: Active

Q: And the Emax [6]?
A: 101%

Q: What about the IC50 [6] of the same compound?
A: 4.2 nM

Q: And the Emax [7]?
A: 98%

Q: And the PB [11]?
A: Active

Q: What about the Activity [13] of the same compound?
A: Active

Q: With CCCCCCC(C)(C)c1cc(OC)c([C@H]2C=C(CO)[C@@H]3C[C@H]2C3(C)C)c(OC)c1 as the compound, how does the Emax [7] read?
A: 91%

Q: What does the source list for CCCCCCC(C)(C)c1cc(OCCCO)c2c(c1)OC(C)(C)c1cn(CC)nc1-2?
A: Ki [1]: > 40000 nM; Ki [2]: 97.4 nM; Ratio Ki [3]: > 411; inhibition [14]: Active

Q: Which Ki [1] does the source give for CCCCCCC(C)(C)c1cc(OC)c2c(c1)OC(C)(C)c1cn(CC)nc1-2 here?
A: 2930 nM

Q: And the Ki [2]?
A: 92.6 nM

Q: And the Ratio Ki [3]?
A: 31.8

Q: What about the inhibition [9] of the same compound?
A: Active

Q: And the inhibition [10]?
A: Active

Q: What about the PB [11] of the same compound?
A: Active

Q: Which Ki ([1]; hek293) does the source give for CCCCCCC(C)(C)c1cc(O)c2c(c1)OC(C)(C)c1cn[nH]c1-2 here?
A: 28.5 nM

Q: And the Ratio Ki [12]?
A: > 1400

Q: What does the source list for CCCCCCC(C)(C)c1cc(OCc2ccccc2)c2c(c1)OC(C)(C)c1cn[nH]c1-2?
A: Ki [1]: 22.4 nM; Ki [2]: 93.3 nM; Ratio Ki [12]: 4.2; inhibition [9]: Active; inhibition [10]: Active; EC50 [8]: 191 nM

Q: With CCCCCCC(C)(C)c1cc(OCCO)c2c(c1)OC(C)(C)c1cn(C)nc1-2 as the compound, how does the Ki [1] read?
A: 1090 nM

Q: What about the Ki [2] of the same compound?
A: 39.8 nM

Q: What about the Ratio Ki [3] of the same compound?
A: 27.2

Q: What about the inhibition [15] of the same compound?
A: inactive

Q: For CCCCCCC(C)(C)c1cc2c(c3c1CCCO3)-c1nn(CC)cc1C(C)(C)O2, which Ki [1] is on record?
A: > 40000 nM

Q: And the Ki [2]?
A: 122 nM

Q: What about the Ratio Ki [3] of the same compound?
A: > 330

Q: What about the inhibition [4] of the same compound?
A: Active

Q: What about the inhibition [5] of the same compound?
A: Active

Q: And the Emax [6]?
A: 98%

Q: And the IC50 [6]?
A: 25.5 nM

Q: What does the source list for CCCCCCC(C)(C)c1cc(OC)c2c(c1)OC(C)(C)c1cn(C)nc1-2?
A: Ki [1]: 4160 nM; Ki [2]: 66.4 nM; Ratio Ki [3]: 62.6; inhibition [15]: inactive; PB [11]: Active

Q: For CCCCCCC(C)(C)c1cc(O)c2c(c1)OC(C)(C)c1cnn(-c3ccc(Cl)cc3Cl)c1-2, which Ki ([1]; hek293) is on record?
A: 5.2 nM

Q: And the Ratio Ki [12]?
A: > 7500
